≈ marks a conversion by molar mass, not a printed value. Entries after “also recorded” stand apart in the source; their conditions may differ.
Legend:
[1] = tested on: CYP24A1 mRNA in HEK293T cells; test: CYP24A1 mRNA levels by quantitative PCR; type: cell-based
[2] = tested on: C. albicans ATCC 10231; test: Minimum inhibitory concentration; type: cell-based; conditions: Candida albicans, ATCC10231, read-out: Minimum inhibitory concentration (MIC) C. albicans ATCC 10231
Outline: (§1)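 Exponential-phase yeast were washed three times in PBS and suspended at 1 × 10^3 CFU/mL in RPMI 1640. Test compound and fluconazole comparator were twofold serially diluted in microplates, each concentration in triplicate wells. Growth was read as OD600, from which the MIC was determined.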

[3] = tested on: C. albicans ATCC 14053; test: Minimum inhibitory concentration; type: cell-based; conditions: Candida albicans, ATCC14053, read-out: Minimum inhibitory concentration (MIC) C. albicans ATCC 14053
Outline: as §1

[4] = tested on: C. albicans ATCC 90028; test: Activity against additional fungal strains; type: cell-based; conditions: Table 2; no quantity or unit printed
Outline: (§2)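 Fungi in exponential phase were washed three times in PBS and resuspended at 1 × 10^3 CFU mL−1 in RPMI 1640. Test compound and fluconazole were serially diluted twofold in 96-well plates, in triplicate wells per concentration. MIC was derived from OD600 readings.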

[5] = tested on: C. albicans ATCC 24433; test: Activity against additional fungal strains; type: cell-based; conditions: Table 2; no quantity or unit printed
Outline: as §2

[6] = tested on: F. solani 52628; test: Activity against additional fungal strains; type: cell-based; conditions: Table 2; no quantity or unit printed
Outline: as §2

[7] = tested on: F. solani 46492; test: Activity against additional fungal strains; type: cell-based; conditions: Table 2; no quantity or unit printed
Outline: as §2

[8] = tested on: A. brasiliensis TCC 16404; test: Activity against additional fungal strains; type: cell-based; conditions: Table 2; no quantity or unit printed
Outline: as §2

[9] = tested on: FO MYA 3461; test: Activity against additional fungal strains; type: cell-based; conditions: Table 2; no quantity or unit printed
Outline: as §2

[10] = tested on: various bacteria and fungi; test: Broad-spectrum antibacterial and antifungal MIC; type: cell-based; conditions: read-out: MIC (broad-spectrum antibacterial and antifungal activity)
[11] = tested on: C. albicans ATCC 10231; test: Time–kill kinetics; type: cell-based; conditions: 8 × MIC, after 8 h
Outline: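 C. albicans in exponential phase was diluted to 1.5 × 10^6 cells per mL in RPMI 1640, in 5 mL tubes. Drug was added and tubes were shaken at 200 rpm and 30 °C. 100 μL aliquots went to microtiter wells, were incubated at 37 °C, and OD600 was read to estimate cell concentration.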

[12] = tested on: C. albicans ATCC 10231; test: Drug-resistance study; type: cell-based; conditions: after 28 serial passages
Outline: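 Resistance development in C. albicans: the MIC of the test compound was first determined by the fungal broth microdilution method, then that determination was repeated continuously over 28 days.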

[13] = Cytotoxicity, CCK-8 assay; type: cell-based; conditions: human, HUVECs (human umbilical vein endothelial cells)
[14] = Cytotoxicity, CCK-8 assay; type: cell-based; conditions: human, Caco-2
[15] = tested on: rabbit red blood cells; test: Hemolysis assay; type: cell-based
Outline: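 Rabbit erythrocytes (4% v/v in PBS) were mixed 1:1 with test compound in PBS, giving final concentrations of 2–256 μg mL−1, and incubated for 1 h at 37 °C. Samples were centrifuged at 1000g for 5 min and supernatant A490 was read. Controls were 1% Triton X-100 and PBS. Hemolysis (%) = [(sample − PBS)/(Triton − PBS)] × 100, in triplicate.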

[16] = tested on: C. albicans ATCC 10231; test: SYTOX Green membrane integrity assay; type: cell-based; conditions: 4 × MIC; over 20 min
Outline: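 Overnight C. albicans was washed three times in PBS and set to OD600 0.2 in PBS. Cells were loaded with 0.3 μM SYTOX Green in the dark. Once the signal plateaued, test compound in PBS/DMF (final DMF 0.5%) was added. Fluorescence (ex 504 nm, em 523 nm) was monitored continuously for 1–2 h.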

[17] = Calcein leakage assay; conditions: liposomes mimicking fungal membranes
Outline: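 Large unilamellar vesicles of DOPC/DOPE/PI (2:1:1) with 15 wt% ergosterol were made by film hydration in 80 mM calcein, 50 mM HEPES, 100 mM NaCl, 0.3 mM EDTA, pH 7.4. They were freeze–thawed 10×, extruded through 100 nm filters, gel-filtered, and quantified by total phosphorus. Test compound was added in HEPES buffer with 5% DMF. Read at ex 490/em 520 nm; % leakage = (Ft−Fmin)/(Fmax−Fmin)×100, with Fmax from 1% Triton X-100.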

[18] = tested on: C. albicans ATCC 10231 biofilm; test: Inhibition of biofilm formation; type: cell-based; conditions: in vitro
Outline: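 Exponential-phase fungi at 1 × 10^6 CFU mL−1 in RPMI 1640 were allowed to adhere for 1.5 h at 37 °C, then washed twice with PBS. Fresh RPMI containing graded concentrations of test compound was added for 24 h at 37 °C in the dark. Adherent cells were stained for 3 h at 37 °C and OD was read. Results are given as % inhibition of formation.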

[19] = tested on: C. albicans ATCC 10231 biofilm; test: Biofilm eradication; type: cell-based; conditions: in vitro
Outline: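 Overnight C. albicans was adjusted to 1 × 10^6–10^7 CFU mL−1 and grown statically for 24 h at 37 °C to give mature biofilms. After two PBS rinses, biofilms were treated with test compound in fresh medium for 24 h at 37 °C; amphotericin B was the positive control and medium alone the negative control. Staining used 0.1% crystal violet for 15 min, then 95% ethanol solubilisation and OD590. Eradication (%) = [1 − OD_test/OD_negative] × 100.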

[20] = target: T1, CYP24A1 (Homo sapiens, UniProt Q07973); test: CYP24-inhibition assay; type: biochemical
T1 sequence (Q07973 36-514): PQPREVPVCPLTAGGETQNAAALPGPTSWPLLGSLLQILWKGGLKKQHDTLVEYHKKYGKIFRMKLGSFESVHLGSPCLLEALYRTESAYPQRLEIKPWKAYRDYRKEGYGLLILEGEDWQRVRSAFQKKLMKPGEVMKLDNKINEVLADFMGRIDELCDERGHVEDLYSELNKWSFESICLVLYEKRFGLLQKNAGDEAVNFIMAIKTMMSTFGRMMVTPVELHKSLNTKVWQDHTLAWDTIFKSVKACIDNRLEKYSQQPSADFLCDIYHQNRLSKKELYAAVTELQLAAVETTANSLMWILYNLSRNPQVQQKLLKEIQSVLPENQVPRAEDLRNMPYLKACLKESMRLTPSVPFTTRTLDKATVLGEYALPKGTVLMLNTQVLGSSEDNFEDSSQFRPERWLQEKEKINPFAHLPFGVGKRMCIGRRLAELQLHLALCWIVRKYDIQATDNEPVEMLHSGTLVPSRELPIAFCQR
Outline: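 Reconstituted system: 5 nM CYP24, 0.5 μM adrenodoxin and 0.05 μM adrenodoxin reductase in 100 mM Tris–HCl pH 7.4 with 1 mM EDTA. Test compound (50–200 μM) was preincubated for 15 min at room temperature. 5 μM 1,25-D3 and 1 mM NADPH were then added for 10 min at 37 °C. The reaction was stopped with 4 volumes of chloroform/methanol 3:1, and conversion was measured by C18 HPLC with UV detection at 265 nm.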

[21] = tested on: metabolic clearance of 1,25(OH)2D3 in HEK293T cells; test: Retention of 1,25; type: cell-based; conditions: 10^−7 M compound; after 24 h; LC-MS/MS

## C=C1/C(=C\C=C2/CCC[C@]3(C)[C@@H]([C@H](C)CCCC(C)(C)O)CC[C@@H]23)C[C@@H](O)C[C@@H]1O [1,25(OH)2D3, 1,25-dihydroxyvitamin D3, reference compound]
[1]; 10^−9 M, 24 h, HEK293T cells
  CYP24A1 mRNA levels, 1,25(OH)2D3 alone: significantly increased

## C[C@@H]1C/C=C/C=C/C=C/C=C/[C@H](O[C@@H]2O[C@H](C)[C@@H](O)[C@H](N)[C@@H]2O)C[C@@H]2O[C@](O)(C[C@@H](O)C[C@H]3O[C@@H]3/C=C/C(=O)O1)C[C@H](O)[C@H]2C(=O)O [Natamycin, reference compound]
[2]
  MIC: 8 µg/mL (≈ 12 µM)
[3]
  MIC: 8 µg/mL (≈ 12 µM)
[4]
  Interaction against varied fungal strains: C. albicans ATCC 90028: 8
[5]
  Interaction against varied fungal strains: C. albicans ATCC 24433: 8
[6]
  Interaction against varied fungal strains: F. solani 52628: 8
[7]
  Interaction against varied fungal strains: F. solani 46492: 8
[8]
  Interaction against varied fungal strains: A. brasiliensis TCC 16404: 8
[9]
  Interaction against varied fungal strains: FO MYA 3461: 8

## O=C(O)c1ccc(C=Nc2ncn[nH]2)cc1 [3l, 4-{[(1H-1,2,4-Triazol-5-yl)imino]methyl}benzoic acid]
[2]
  MIC: > 256 µg/mL
[3]
  MIC: > 256 µg/mL

## Oc1ccc(O)c(C=Nc2ncn[nH]2)c1 [3c, 2-{[(1H-1,2,4-Triazol-5-yl)imino]methyl}benzene-1,4-diol]
[2]
  MIC: 16 µg/mL (≈ 78.4 µM)
[3]
  MIC: 16 µg/mL (≈ 78.4 µM)
[4]
  Interaction against varied fungal strains: C. albicans ATCC 90028: 16
[5]
  Interaction against varied fungal strains: C. albicans ATCC 24433: 16
[6]
  Interaction against varied fungal strains: F. solani 52628: 32
[7]
  Interaction against varied fungal strains: F. solani 46492: 32
[8]
  Interaction against varied fungal strains: A. brasiliensis TCC 16404: 32
[9]
  Interaction against varied fungal strains: FO MYA 3461: 32
[10]
  MIC: 16 µg/mL (≈ 78.4 µM)
[11]
  Time–kill: growth of C. albicans ATCC 10231: complete inhibition
[12]
  Increase of MIC value in resistance development: no more than 8 fold
[13]
  viability at 24 h, 64 μg mL^−1: > 95%
  viability at 24 h, 128 μg mL^−1: > 80%
[14]
  viability at 24 h, 64 μg mL^−1: > 95%
  viability at 24 h, 128 μg mL^−1: > 80%
[15]; 16–128 μg mL^−1, 37 °C, 1 h
  Hemolysis of rabbit red blood cells: no significant hemolysis
[15]; rabbit red blood cells
  Half hemolytic concentration (HC50): > 256 µg/mL
[16]
  SYTOX Green fluorescence (membrane integrity): gradual increase in fluorescence
[17]
  Calcein leakage from LUVs: induced leakage of the contents in a dose-dependent manner
[18]
  Inhibition of C. albicans biofilm formation: effectively inhibited
[19]
  Disruption of pre-formed mature biofilms: significantly disrupted
[20]
  IC50: 202 µM
[20]; read-out: Inhibition of CYP24A1
  inhibition at 100 µM: 32%
[1]; 3c 10^−10 M + 1,25(OH)2D3 10^−9 M, 24 h, relative to 1,25(OH)2D3 alone
  CYP24A1 mRNA expression, co-treatment with 1,25(OH)2D3: markedly enhanced
[1]; 10^−7 M, HEK293T cells, versus solvent control
  CYP24A1 mRNA expression, compound alone: did not affect; also recorded: did not alter
[1]; cellular models, combined with 1,25(OH)2D3
  Up-regulation of CYP24A1 mRNA levels when combined with 1,25(OH)2D3: approximately twofold
[21]
  Average concentration of 1,25(OH)2D3 remaining in HEK293T cell culture: 495 pM

## Cc1ccc(C=Nc2nc[nH]n2)c(O)c1 [3a, 2-{[(1H-1,2,4-Triazol-3-yl)imino]methyl}-5-methylphenol]
[2]
  MIC: 64 µg/mL (≈ 316 µM)
[3]
  MIC: 128 µg/mL (≈ 633 µM)

## O=[N+]([O-])c1ccc(C=Nc2nc[nH]n2)c(O)c1 [3b, 2-{[(1H-1,2,4-Triazol-3-yl)imino]methyl}-5-nitrophenol]
[2]
  MIC: 64 µg/mL (≈ 274 µM)
[3]
  MIC: 64 µg/mL (≈ 274 µM)

## C(=Nc1ncn[nH]1)c1ccc(-c2ccccc2)cc1 [3f, 1-[(1,1′-Biphenyl)-4-yl]-N-(1H-1,2,4-triazol-5-yl)methanimine]
[2]
  MIC: 128 µg/mL (≈ 516 µM)
[3]
  MIC: 128 µg/mL (≈ 516 µM)

## C(=Nc1ncn[nH]1)c1ccncc1 [3h, 1-(Pyridin-4-yl)-N-(1H-1,2,4-triazol-5-yl)methanimine]
[2]
  MIC: > 256 µg/mL
[3]
  MIC: > 256 µg/mL

## CS(=O)(=O)c1ccc(C=Nc2ncn[nH]2)cc1 [3e, 1-[4-(Methylsulfonyl)phenyl]-N-(1H-1,2,4-triazol-5-yl)methanimine]
[2]
  MIC: 128 µg/mL (≈ 511 µM)
[3]
  MIC: 128 µg/mL (≈ 511 µM)

## Oc1ccc(Cl)cc1C=Nc1ncn[nH]1 [3d, 2-{[(1H-1,2,4-Triazol-5-yl)imino]methyl}-4-chlorophenol]
[2]
  MIC: 128 µg/mL (≈ 575 µM)
[3]
  MIC: 128 µg/mL (≈ 575 µM)

## Oc1ccc(C=Nc2ncn[nH]2)cc1 [3k, 4-{[(1H-1,2,4-Triazol-5-yl)imino]methyl}phenol]
[2]
  MIC: > 256 µg/mL
[3]
  MIC: > 256 µg/mL

## Clc1ccc(C=Nc2ncn[nH]2)cc1 [3g, 1-(4-Chlorophenyl)-N-(1H-1,2,4-triazol-5-yl)methanimine]
[2]
  MIC: > 256 µg/mL
[3]
  MIC: > 256 µg/mL

## COc1ccc(C=Nc2ncn[nH]2)cc1 [3j, 1-(4-Methoxyphenyl)-N-(1H-1,2,4-triazol-5-yl)methanimine]
[2]
  MIC: > 256 µg/mL
[3]
  MIC: > 256 µg/mL

## O=[N+]([O-])c1ccc(C=Nc2ncn[nH]2)cc1 [3i, 1-(4-Nitrophenyl)-N-(1H-1,2,4-triazol-5-yl)methanimine]
[2]
  MIC: 128 µg/mL (≈ 589 µM)
[3]
  MIC: 128 µg/mL (≈ 589 µM)

Source: article PMC12530853 (RSC Advances, 2025)
